“And” between values parts separate entries of the source, which are not always exact repeats. Identical values can stand only once.
Test system: Fibroblast
Test: Multiplex assay against human fibroblast
Format: toxicity, cell-based
Summary of the method: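 Values for tubulin, mitochondrial-mass and membrane-permeability phenotypes are per cents of cells with healthy nuclei. These cells were identified by CellPathfinder machine-learning gating of live cells that had been stained at seeding with Hoechst33342, BioTracker Green Microtubule Cytoskeleton Dye, MitoTracker Red and Annexin V Alexa Fluor 680 and imaged on a CQ1 microscope at 37°C and 5% CO2 after compound addition. The gating first set Hoechst high-intensity objects apart from normal cells, then split normal cells into healthy, pyknosed or fragmented nuclei, and pyknosed cells into mitotic or apoptotic.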

[1] = 12 h, 1 µM, compound concentration 1 uM
[2] = 12 h, 10 µM, compound concentration 10 uM
[3] = 24 h, 1 µM, compound concentration 1 uM
[4] = 24 h, 10 µM, compound concentration 10 uM
[5] = 48 h, 1 µM, compound concentration 1 uM
[6] = 48 h, 10 µM, compound concentration 10 uM

Cl.O=S(=O)(c1cccc2c(I)cccc12)N1CCCNCC1
Population Apoptotic (%) [1]: 20.93% and 13.51% | Population Fragmented Nuclei (%) [1]: 13.23% and 4.19% | Population Healthy Nuclei (%) [1]: 64.02% and 76.44% | Population Hoechst High Intensity Objects (%) [1]: 0% | Population Membrane Permeable-Phenotype (%) [1]: 4.96% and 4.79% | Population Mitochondria Different-Phenotype (%) [1]: 9.92% and 6.85% | Population Mitotic Cells (%) [1]: 79.07% and 86.49% | Population Normal (%) [1]: 100% | Population Pyknosed Nuclei (%) [1]: 22.75% and 19.37% | Population Tubulin-Different-Phenotype (%) [1]: 14.88% and 28.08% | Total Cell Count [1]: 189 and 191 | Population Fragmented Nuclei (%) [2]: 9.25% and 6.27% | Population Healthy Nuclei (%) [2]: 60.69% and 61.18% | Population Hoechst High Intensity Objects (%) [2]: 0% | Population Membrane Permeable-Phenotype (%) [2]: 5.71% and 3.85% | Population Mitochondria Different-Phenotype (%) [2]: 15.24% and 15.38% | Population Mitotic Cells (%) [2]: 94.23% and 67.47% | Population Normal (%) [2]: 100% | Population Pyknosed Nuclei (%) [2]: 30.06% and 32.55% | Population Tubulin-Different-Phenotype (%) [2]: 25.71% and 55.13% | Total Cell Count [2]: 173 and 255 | Population Apoptotic (%) [3]: 7.89% and 13.64% | Population Fragmented Nuclei (%) [3]: 8.84% and 7.04% | Population Healthy Nuclei (%) [3]: 73.49% and 81.91% | Population Hoechst High Intensity Objects (%) [3]: 0% | Population Membrane Permeable-Phenotype (%) [3]: 4.43% and 3.07% | Population Mitochondria Different-Phenotype (%) [3]: 6.33% and 6.13% | Population Mitotic Cells (%) [3]: 92.11% and 86.36% | Population Normal (%) [3]: 100% | Population Pyknosed Nuclei (%) [3]: 17.67% and 11.06% | Population Tubulin-Different-Phenotype (%) [3]: 16.46% and 28.22% | Total Cell Count [3]: 215 and 199 | Population Apoptotic (%) [4]: 11.9% and 25.45% | Population Fragmented Nuclei (%) [4]: 8.42% and 3.61% | Population Healthy Nuclei (%) [4]: 69.47% and 76.53% | Population Hoechst High Intensity Objects (%) [4]: 0% | Population Membrane Permeable-Phenotype (%) [4]: 3.79% and 5.66% | Population Mitochondria Different-Phenotype (%) [4]: 9.85% and 15.57% | Population Mitotic Cells (%) [4]: 88.1% and 74.55% | Population Normal (%) [4]: 100% | Population Pyknosed Nuclei (%) [4]: 22.11% and 19.86% | Population Tubulin-Different-Phenotype (%) [4]: 34.85% and 63.21% | Total Cell Count [4]: 190 and 277 | Population Apoptotic (%) [5]: 25% and 33.33% | Population Fragmented Nuclei (%) [5]: 8.44% and 10.78% | Population Healthy Nuclei (%) [5]: 86.5% and 83.33% | Population Hoechst High Intensity Objects (%) [5]: 0% | Population Membrane Permeable-Phenotype (%) [5]: 1.46% and 7.06% | Population Mitotic Cells (%) [5]: 75% and 66.67% | Population Normal (%) [5]: 100% | Population Pyknosed Nuclei (%) [5]: 5.06% and 5.88% | Total Cell Count [5]: 237 and 204 | Population Apoptotic (%) [6]: 25% and 50% | Population Healthy Nuclei (%) [6]: 74.48% and 87.96% | Population Hoechst High Intensity Objects (%) [6]: 0% | Population Membrane Permeable-Phenotype (%) [6]: 0.56% and 9.13% | Population Mitochondria Different-Phenotype (%) [6]: 10.11% and 9.51% | Population Mitotic Cells (%) [6]: 75% and 50% | Population Normal (%) [6]: 100% | Population Pyknosed Nuclei (%) [6]: 8.37% and 7.36% | Population Tubulin-Different-Phenotype (%) [6]: 19.1% and 53.99% | Total Cell Count [6]: 239 and 299

Cc1[nH]nc2ccc(-c3cncc(OCC(N)Cc4c[nH]c5ccccc45)c3)cc12 (centres undefined)
Population Apoptotic (%) [1]: 18.11% and 24.66% | Population Fragmented Nuclei (%) [1]: 16.11% and 10.36% | Population Healthy Nuclei (%) [1]: 41.28% and 56.76% | Population Hoechst High Intensity Objects (%) [1]: 0% | Population Membrane Permeable-Phenotype (%) [1]: 3.25% and 3.97% | Population Mitochondria Different-Phenotype (%) [1]: 17.07% and 15.08% | Population Mitotic Cells (%) [1]: 81.89% and 75.34% | Population Normal (%) [1]: 100% | Population Pyknosed Nuclei (%) [1]: 42.62% and 32.88% | Population Tubulin-Different-Phenotype (%) [1]: 23.58% and 29.37% | Total Cell Count [1]: 298 and 222 | Population Apoptotic (%) [2]: 73.46% and 80.82% | Population Fragmented Nuclei (%) [2]: 20.65% and 12.77% | Population Healthy Nuclei (%) [2]: 11.29% and 2.66% | Population Hoechst High Intensity Objects (%) [2]: 0% and 0.27% | Population Membrane Permeable-Phenotype (%) [2]: 2.86% and 10% | Population Mitochondria Different-Phenotype (%) [2]: 5.71% and 10% | Population Mitotic Cells (%) [2]: 26.54% and 19.18% | Population Normal (%) [2]: 100% and 99.73% | Population Pyknosed Nuclei (%) [2]: 68.06% and 84.57% | Population Tubulin-Different-Phenotype (%) [2]: 22.86% and 10% | Total Cell Count [2]: 310 and 377 | Population Apoptotic (%) [3]: 27.83% and 30.77% | Population Fragmented Nuclei (%) [3]: 13.42% and 3.92% | Population Healthy Nuclei (%) [3]: 47.99% and 64.22% | Population Hoechst High Intensity Objects (%) [3]: 0% | Population Membrane Permeable-Phenotype (%) [3]: 0.7% and 2.29% | Population Mitochondria Different-Phenotype (%) [3]: 10.49% and 14.5% | Population Mitotic Cells (%) [3]: 72.17% and 69.23% | Population Normal (%) [3]: 100% | Population Pyknosed Nuclei (%) [3]: 38.59% and 31.86% | Population Tubulin-Different-Phenotype (%) [3]: 18.88% and 22.14% | Total Cell Count [3]: 298 and 204 | Population Apoptotic (%) [4]: 65.94% and 93.38% | Population Fragmented Nuclei (%) [4]: 25.98% and 13.12% | Population Healthy Nuclei (%) [4]: 19.69% and 18.55% | Population Hoechst High Intensity Objects (%) [4]: 0% | Population Membrane Permeable-Phenotype (%) [4]: 10% and 14.63% | Population Mitochondria Different-Phenotype (%) [4]: 6% and 7.32% | Population Normal (%) [4]: 100% | Population Pyknosed Nuclei (%) [4]: 54.33% and 68.33% | Population Tubulin-Different-Phenotype (%) [4]: 24% and 48.78% | Total Cell Count [4]: 254 and 221 | Population Apoptotic (%) [5]: 32.98% and 38.18% | Population Fragmented Nuclei (%) [5]: 11.28% and 7.22% | Population Healthy Nuclei (%) [5]: 53.38% and 64.43% | Population Hoechst High Intensity Objects (%) [5]: 0% | Population Membrane Permeable-Phenotype (%) [5]: 0% and 3.2% | Population Mitochondria Different-Phenotype (%) [5]: 17.61% and 10.4% | Population Mitotic Cells (%) [5]: 67.02% and 61.82% | Population Normal (%) [5]: 100% | Population Pyknosed Nuclei (%) [5]: 35.34% and 28.35% | Population Tubulin-Different-Phenotype (%) [5]: 13.38% and 9.6% | Total Cell Count [5]: 266 and 194 | Population Apoptotic (%) [6]: 40.43% and 95.45% | Population Fragmented Nuclei (%) [6]: 31.02% and 56.65% | Population Healthy Nuclei (%) [6]: 47.22% and 30.64% | Population Hoechst High Intensity Objects (%) [6]: 0% | Population Membrane Permeable-Phenotype (%) [6]: 5.88% and 11.32% | Population Mitochondria Different-Phenotype (%) [6]: 31.37% and 37.74% | Population Normal (%) [6]: 100% | Population Pyknosed Nuclei (%) [6]: 21.76% and 12.72% | Population Tubulin-Different-Phenotype (%) [6]: 35.29% and 66.04% | Total Cell Count [6]: 216 and 173

COC[C@@H](CC(C)C)NC1=N/C(=C\c2ccc3ncsc3c2)C(=O)N1C
Population Apoptotic (%) [1]: 28.21% and 31.58% | Population Fragmented Nuclei (%) [1]: 27.8% and 24.34% | Population Healthy Nuclei (%) [1]: 58.12% and 69.41% | Population Hoechst High Intensity Objects (%) [1]: 0% | Population Membrane Permeable-Phenotype (%) [1]: 3.73% and 4.27% | Population Mitochondria Different-Phenotype (%) [1]: 9.94% and 6.64% | Population Mitotic Cells (%) [1]: 71.79% and 68.42% | Population Normal (%) [1]: 100% | Population Pyknosed Nuclei (%) [1]: 14.08% and 6.25% | Population Tubulin-Different-Phenotype (%) [1]: 13.66% and 33.18% | Total Cell Count [1]: 277 and 304 | Population Fragmented Nuclei (%) [2]: 75.02% and 85.21% | Population Healthy Nuclei (%) [2]: 17.78% and 11.87% | Population Hoechst High Intensity Objects (%) [2]: 13.82% and 16.56% | Population Membrane Permeable-Phenotype (%) [2]: 4.92% and 5.22% | Population Mitochondria Different-Phenotype (%) [2]: 5.46% and 4.48% | Population Mitotic Cells (%) [2]: 87.84% and 51.52% | Population Normal (%) [2]: 86.18% and 83.44% | Population Pyknosed Nuclei (%) [2]: 7.19% and 2.92% | Population Tubulin-Different-Phenotype (%) [2]: 16.94% and 38.81% | Total Cell Count [2]: 1194 and 1353 | Population Apoptotic (%) [3]: 32.26% and 29.41% | Population Fragmented Nuclei (%) [3]: 28.52% and 23.81% | Population Healthy Nuclei (%) [3]: 60.56% and 70.41% | Population Hoechst High Intensity Objects (%) [3]: 0% | Population Membrane Permeable-Phenotype (%) [3]: 1.16% and 4.83% | Population Mitochondria Different-Phenotype (%) [3]: 10.47% and 6.28% | Population Mitotic Cells (%) [3]: 67.74% and 70.59% | Population Normal (%) [3]: 100% | Population Pyknosed Nuclei (%) [3]: 10.92% and 5.78% | Population Tubulin-Different-Phenotype (%) [3]: 18.02% and 35.27% | Total Cell Count [3]: 284 and 294 | Population Apoptotic (%) [4]: 15.79% and 43.33% | Population Fragmented Nuclei (%) [4]: 73.6% and 85.59% | Population Healthy Nuclei (%) [4]: 21.08% and 11.79% | Population Hoechst High Intensity Objects (%) [4]: 7.03% and 15.44% | Population Membrane Permeable-Phenotype (%) [4]: 6.19% and 3.7% | Population Mitotic Cells (%) [4]: 84.21% and 56.67% | Population Normal (%) [4]: 92.97% and 84.56% | Population Pyknosed Nuclei (%) [4]: 5.32% and 2.62% | Population Tubulin-Different-Phenotype (%) [4]: 36.73% and 51.85% | Total Cell Count [4]: 1153 and 1354 | Population Apoptotic (%) [5]: 32.14% and 52.94% | Population Fragmented Nuclei (%) [5]: 34.66% and 16.78% | Population Healthy Nuclei (%) [5]: 57.39% and 77.27% | Population Hoechst High Intensity Objects (%) [5]: 0% | Population Membrane Permeable-Phenotype (%) [5]: 1.98% and 1.36% | Population Mitochondria Different-Phenotype (%) [5]: 7.43% and 5.43% | Population Mitotic Cells (%) [5]: 67.86% and 47.06% | Population Normal (%) [5]: 100% | Population Pyknosed Nuclei (%) [5]: 7.95% and 5.94% | Total Cell Count [5]: 352 and 286 | Population Apoptotic (%) [6]: 14.55% and 28.57% | Population Fragmented Nuclei (%) [6]: 76.66% and 86.7% | Population Healthy Nuclei (%) [6]: 18.12% and 11% | Population Hoechst High Intensity Objects (%) [6]: 20.81% and 19.66% | Population Membrane Permeable-Phenotype (%) [6]: 13.61% and 14.18% | Population Mitochondria Different-Phenotype (%) [6]: 1.57% and 10.45% | Population Mitotic Cells (%) [6]: 85.45% and 71.43% | Population Normal (%) [6]: 79.19% and 80.34% | Population Pyknosed Nuclei (%) [6]: 5.22% and 2.3% | Population Tubulin-Different-Phenotype (%) [6]: 27.75% and 50.75% | Total Cell Count [6]: 1331 and 1516

— ChEMBL document CHEMBL5724801, “EUbOPEN Chemogenomics Library - Multiplex” (2024)
